# BindingDB's records for doi:10.1016/j.bmc.2019.03.050 (University of Illinois At Chicago, 2019)
# Legend:
# [1] = target: T1, Replicase polyprotein 1ab (Middle East respiratory syndrome-related coronavirus (isolate United Kingdom/H123990006/2012), UniProt K9N7C7); assay: Competitive-inhibition of MERS-CoV papain-like protease using varying levels of Z-Arg-Leu-Arg-Gly-Gly-AMC as substrate by Dixon-plot analysis
# [2] = target: T1, Replicase polyprotein 1ab; assay: Binding affinity to MERS-CoV papain-like protease by SPR analysis
# How it was run: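 SPR on Biacore T200. Enzyme at 50 µg/mL in 10 mM sodium acetate pH 5.5 amine-coupled to CM5 chip (~10,000 RU); blank flow cells as reference. Compounds 0-50 µM (2-fold series) in PBSP + 0.5 mM TCEP, 2% DMSO, 30 µL/min, 25°C; double-referenced. KD from steady-state responses fit to rectangular hyperbola; rate constants from global 1:1 Langmuir fit.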
# [3] = target: T1, Replicase polyprotein 1ab; assay: Inhibition of MERS-CoV papain-like protease using Z-Arg-Leu-Arg-Gly-Gly-AMC as substrate preincubated for 5 mins followed by substrate addition and measured for 10 mins by fluorescence assay
# T1 sequence (K9N7C7 854-2740 limits assumed): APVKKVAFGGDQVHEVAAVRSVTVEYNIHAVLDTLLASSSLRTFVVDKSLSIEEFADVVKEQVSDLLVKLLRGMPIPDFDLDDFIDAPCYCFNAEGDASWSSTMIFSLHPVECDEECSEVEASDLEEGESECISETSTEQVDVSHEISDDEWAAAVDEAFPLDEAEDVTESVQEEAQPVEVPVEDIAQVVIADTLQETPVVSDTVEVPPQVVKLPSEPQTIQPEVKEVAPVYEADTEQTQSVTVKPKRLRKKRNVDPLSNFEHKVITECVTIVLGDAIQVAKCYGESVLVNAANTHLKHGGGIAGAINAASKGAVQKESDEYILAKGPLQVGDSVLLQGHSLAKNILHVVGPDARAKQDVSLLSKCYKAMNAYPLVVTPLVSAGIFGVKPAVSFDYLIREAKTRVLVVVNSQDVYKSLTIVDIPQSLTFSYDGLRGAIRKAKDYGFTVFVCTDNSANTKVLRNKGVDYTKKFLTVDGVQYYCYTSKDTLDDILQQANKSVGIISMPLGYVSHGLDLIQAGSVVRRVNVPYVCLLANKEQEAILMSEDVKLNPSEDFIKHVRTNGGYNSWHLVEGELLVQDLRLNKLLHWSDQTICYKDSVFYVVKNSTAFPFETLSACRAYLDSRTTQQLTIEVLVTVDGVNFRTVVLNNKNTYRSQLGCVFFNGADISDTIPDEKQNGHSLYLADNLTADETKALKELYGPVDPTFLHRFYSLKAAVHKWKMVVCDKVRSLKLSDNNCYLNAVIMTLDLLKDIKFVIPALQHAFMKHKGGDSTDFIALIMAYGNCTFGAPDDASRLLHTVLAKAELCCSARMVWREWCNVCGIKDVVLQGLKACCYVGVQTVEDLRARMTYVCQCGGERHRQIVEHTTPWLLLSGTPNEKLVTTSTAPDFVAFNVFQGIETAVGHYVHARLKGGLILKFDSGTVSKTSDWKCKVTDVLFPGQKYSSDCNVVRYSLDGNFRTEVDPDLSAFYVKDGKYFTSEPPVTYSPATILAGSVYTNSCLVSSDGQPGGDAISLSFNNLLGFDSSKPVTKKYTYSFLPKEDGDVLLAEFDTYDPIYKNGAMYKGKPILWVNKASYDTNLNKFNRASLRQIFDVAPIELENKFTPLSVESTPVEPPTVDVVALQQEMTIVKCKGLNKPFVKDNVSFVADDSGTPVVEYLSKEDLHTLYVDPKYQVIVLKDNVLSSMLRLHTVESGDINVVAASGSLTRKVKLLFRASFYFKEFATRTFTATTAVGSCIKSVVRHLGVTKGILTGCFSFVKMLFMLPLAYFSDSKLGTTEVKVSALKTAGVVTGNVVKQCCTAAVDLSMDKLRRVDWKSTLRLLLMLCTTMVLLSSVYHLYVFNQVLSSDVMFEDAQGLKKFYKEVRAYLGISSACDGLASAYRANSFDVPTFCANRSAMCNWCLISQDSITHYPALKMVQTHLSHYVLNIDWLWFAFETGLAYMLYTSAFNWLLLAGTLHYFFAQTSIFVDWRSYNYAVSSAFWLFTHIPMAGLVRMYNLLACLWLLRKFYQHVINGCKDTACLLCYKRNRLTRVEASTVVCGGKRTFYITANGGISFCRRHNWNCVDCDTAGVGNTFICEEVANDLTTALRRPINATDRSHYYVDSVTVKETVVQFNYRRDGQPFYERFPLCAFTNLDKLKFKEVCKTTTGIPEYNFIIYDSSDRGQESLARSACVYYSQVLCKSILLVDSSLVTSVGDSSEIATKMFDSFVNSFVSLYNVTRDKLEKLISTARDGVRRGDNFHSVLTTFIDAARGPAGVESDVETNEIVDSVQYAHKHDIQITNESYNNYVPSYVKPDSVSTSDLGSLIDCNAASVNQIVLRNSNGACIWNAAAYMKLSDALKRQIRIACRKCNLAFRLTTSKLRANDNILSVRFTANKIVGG
structure (smiles),measurement,setting,value
O=C(NC1=CC=CC2C(=O)C=C(c3nn[nH]n3)OC12)c1ccc(OCCCCc2ccccc2)cc1 (stereo not drawn) [ONO-1078],Ki,[1],127 µM
same,Kd,[2],14.1 µM
same,IC50,[3],25 µM
